Experimental findings from the EternaBench riboswitch data are described below.

This data set relates to MS2 coat protein. Kind of data set: apparent Kd, MS2 coat protein; higher = weaker binding; RNA-MaP array; FMN 200 µM where present. An outline of the steps:
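Green signal was scaled to red-channel RNA signal and control-cluster median Fmax, and the apparent Kd was taken as the median of filtered per-cluster binding-curve fits. The binding series used SNAP-549-labelled MS2 coat protein from 0.7 or 1.5 nM, doubling to 3 µM, on designs transcribed by stalled E. coli RNA polymerase on Illumina sequencing-chip clusters. Each series ran without and then with constant ligand in 100 mM Tris-HCl pH 7.5, 80 mM KCl, 4 mM MgCl2, BSA, DTT, yeast tRNA and Tween-20.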

[1] abbreviates: designed as: OFF switch for flavin mononucleotide, no ligand.
The mark [2] stands for this setting: ligand present: flavin mononucleotide, designed as: OFF switch for flavin mononucleotide.
The mark [3] stands for this setting: designed as: ON switch for flavin mononucleotide, no ligand.
Where [4] appears, read: ligand present: flavin mononucleotide, designed as: ON switch for flavin mononucleotide.

By apparent Kd is commonly meant the concentration giving half-maximal binding under the conditions of the assay. Turning to “AAUAAUAAGGAGGAUAUCGUAUCGGAAACGAUACGAGAAGGUCUAACAUGAGGAUCACCCAUGUUCCUCAAAUA”, the “apparent Kd” value runs as follows: under setting [1], 0.0381 µM; under setting [2], 0.0543 µM.
On the same counts, the results for “AAAAAACAUGAGGAUCACCCAUGUGAGGAUAUGCAAAAAAAAAAAAAAAAAUAAAAAAGCAGAAGGCACAAAAA” are 0.0634 µM and 0.0862 µM.
With “AUUAAGUGAGGAUAUACAAGAUCGCUUACCGCCAAAGGCGGACAUGAGGAUCACCCAUGUAGAAGGCACAAAUU”, the “apparent Kd” value came to 0.0457 µM under setting [1] and 0.27 µM under setting [2].
On to “GGUGCAUAUGAGAAGGCGGUCAUGAAACAUGAUCGAGGAUAUCAUGUAAACAUGAGGAUCACCCAUGUAUGGGAAUAAUGCACC”, for which the “apparent Kd” value was determined as 0.238 µM under setting [3] and 0.016 µM under setting [4].
On to “UUUUAGAUCCGAGGAUAUACAAUCCGGAAACGGUACAUGAGGAUCACCCAUGUAGAAGGCGGAUCUACAGGUACUAAAGUAUUU”, for which the “apparent Kd” value was 0.01 µM under setting [1] and 0.00884 µM under setting [2].
On to “AGGCUUGCCACAGGAUAUGCUGACAUGAGAGAAGCAGAAGGGUGGUCGACGUUUUGGCGACAUGAGGAUCACCCAUGUUAGCGU”, for which the “apparent Kd” value runs as follows: under setting [3], 0.178 µM; under setting [4], 0.0283 µM.
In the same order, the values of “AAACACGGACAUGAGGAUCACCCAUGUGGCGAAAGCCUUGGGAGAAGGCCGUAUGCAAAGCAUACGGAGGAUAUCCAUACCGUG” are 0.0181 µM and 0.00634 µM.
In the case of “GCAGCUAAUGCAGGAUAUCAGCACGUGUAGUGCUGAGAAGGGCACAUGAGGAUCACCCAUGUGAUCAAUUAAUAUUAAUGCUGC”, the “apparent Kd” value reads like this: under setting [1], 0.0249 µM; under setting [2], 0.152 µM.
For “ACAAAUCAUGUAGGAUAUCGAUUGCGUCGCGAUCGAGAAGGACAAGAGGGUCACCCUUGUACAUGAGGAUCACCCAUGUCAUGA”, the “apparent Kd” value reads like this: under setting [1], 0.193 µM; under setting [2], 0.12 µM.
On the same counts, the results for “AGAAACUACGAGAAGGACAUGUGGUCCAAAAGAAACAUGAGGAUCACCCAUGUAGGAUAUCGUAGUUUCAGGAUCGUGAGAUCA” are 0.28 µM and 0.0568 µM.
Turning to “AAGAAGUCAGGAUAUCCAGCUCGUCACUUGCGUGAUGAGUUGGAGAAGGGACAUGAGGAUCACCCAUGUAAAGG”, the “apparent Kd” value under setting [1] was determined as 0.202 µM and the “apparent Kd” value under setting [2] came to 0.23 µM.
In the case of “GCGAGCAUACAGAAGGGAUCGUCGUCGCGGCUGUCAGGAUAUGUAGCUUGGCCUAAACAUGAGGAUCACCCAUGUAUAAUGCUA”, the “apparent Kd” value is 0.111 µM under setting [3] and 0.0186 µM under setting [4].
Consider “AUGUGGUGCGUAGGAUAUCAUUGAGGGUCACCCUGAGAAGGACGUGAGGACAUGAGGAUCACCCAUGUGGAUCACCCAUGUCAU”, for which the “apparent Kd” value reads like this: under setting [1], 0.245 µM; under setting [2], 0.288 µM.
For “ACGUGUCGUGUAGGAUAUGACACAGGAAACUGGUCAGAAGGACAUGAGGAUCACCCAUGUAAAAUGUUCAAGAAUAACGUAUGC”, the “apparent Kd” value under setting [1] is 0.0433 µM and the “apparent Kd” value under setting [2] is 0.108 µM.
With “UGGUCGCGAGGAUAUACAUGAGGAUCACCCAUGUUUGAGCGCCAUCCGUUCGGCUCGUGUAGAAGGUGCACACA”, the “apparent Kd” value by setting is: under setting [1], 0.0219 µM; under setting [2], 0.0199 µM.
As for “GGAUGCCGCUCAGGAUAUGUGGGUUGUCUAGUAUUUAGAUUCCACAUGAGGAUCACCCAUGUAACACAGAAGGGAGAUGGUGAU”, the “apparent Kd” value by setting is: under setting [3], 0.214 µM; under setting [4], 0.0227 µM.
Turning to “GGUACCAACACAGGAUAUGCAAUCCUUUGGGUUGCAGAAGGGUGAAACAUGAGGAUCACCCAUGUGGUGCCAGGGCGUGAGCCC”, the “apparent Kd” value reads like this: under setting [3], 1.29 µM; under setting [4], 0.104 µM.
On the same counts, the results for “GACAUGAGGAUCACCCAUGUCCAACCAGAAGGCCAGAAACCAGGCCCUUGUAUCGGGCUUGGGAUGGAGGAUAUGGGCGCCGAA” are 0.0614 µM and 0.0316 µM.
Regarding “GUCUUCCUAGGAUAUACAUGAGGAUCACCCAUGUAAAGUUUCGUCAAAGGAUAAUCGAGUAGAAGGAGGUGGAU”, the “apparent Kd” value runs as follows: under setting [1], 0.015 µM; under setting [2], 0.0172 µM.
As for “GUAGCAUACCGAGGAUAUUCUAACCGGAAACGGACAUGAGGAUCACCCAUGUGGCGAAAGCCUAGGGAGAAGGCGGAAUGCUAC”, the “apparent Kd” value was 0.0105 µM under setting [3] and 0.0116 µM under setting [4].
“GUCAGCUCGGGAGGAUAUACAACACUGCUUCGGCAGUGUAUUAAGAUCACAUGAGGAUCACCCAUGUAGAAGGCACGAGCUGAU”: the “apparent Kd” value by setting is: under setting [1], 0.00779 µM; under setting [2], 0.051 µM.
In the same order, the values of “UCUACAUAAAUUCAUCAAUACAGAAAGGAUAUGAAAUACAUGAGGAUCACCCAUGUUCAUGGGAAUUAGAAGGUUCAAUUAGCC” are 0.133 µM and 0.0846 µM.
With “UUUGUUGUUGUGAGGAUAUCGUUGAUUUUUUGAAACGAGAAGGCACAUGAGGAUCACCCAUGUUUGUUGUUGGU”, the “apparent Kd” value was found to be 0.0662 µM under setting [1] and 0.248 µM under setting [2].
On the same counts, the results for “AGGAUGUUAGGAUAUCGAAGGUUGUGGCAGGCGGGAAUUUGCGAGAAGGAACAUGAGGAUCACCCAUGUGAAAU” are 0.0229 µM and 0.0222 µM.
On to “GCCAUUGCAUGAGGAUAUGCUCCCGUUUCGGGAGCAGAAGGCAUGUCAUAAGACAUGAGGAUCACCCAUGUAUUUAAGAUGGCA”, for which the “apparent Kd” value is, setting by setting: under setting [3], 0.273 µM; under setting [4], 0.0115 µM.
As for “UGUAUGGACAGAGGAUAUACAGAUAGGAUCUACUAUCAAACAAUCCUCACAUGAGGAUCACCCAUGUAGAAGGCUGUCCAUACU”, the “apparent Kd” value runs as follows: under setting [1], 0.105 µM; under setting [2], 0.809 µM.
Consider “GCAGCGCCUGACAUGAGGAUCACCCAUGUUCCAUUGUUGAGUCAGGAUAUAGUCUAGAAACUAGACUAGAAGGGAUAUGCUGCU”, for which the “apparent Kd” value is, setting by setting: under setting [3], 0.0702 µM; under setting [4], 0.0508 µM.
As for “UUGUUCCAUGUAGGAUAUGCAUAUUCUUAUUAUGCAGAAGGACAUGAGGAUCACCCAUGUAUGUUAUUAUUAUAUGUUACAUGU”, the “apparent Kd” value by setting is: under setting [1], 0.0723 µM; under setting [2], 0.392 µM.
On the same counts, the results for “CCGAAUAUGCAGGAUAUCGUAUAGGAAACUAUACGAGAAGGGUAAACAUGAGGAUCACCCAUGUUCCUUAACGG” are 0.0208 µM and 0.0192 µM.
As for “GCAUUGAUAGCAGGAUAUAUGUUUCCUACAUGAGGAUCACCCAUGUAGGUGAUCAGCCGAGAAAAGUAGAAGGGCUAUCAAUGC”, the “apparent Kd” value under setting [3] was determined as 0.0156 µM and the “apparent Kd” value under setting [4] worked out at 0.0141 µM.
Take “CACGGUGAUGUAGGAUAUACGCUGGAAUACAGCGUAGAAGGACAUGAGGAUCACCCAUGUAAAGUGUCUCCAAAUAACACCGUG”: the “apparent Kd” value runs as follows: under setting [1], 0.0325 µM; under setting [2], 0.0905 µM.
Regarding “UUGAUUAUACAAGGAUAUCAAUUGUAUACAAGUCAUACAUGAGGAUCACCCAUGUUUUAUUUUUUUGAGAAGGUGUAUUGUCAG”, the “apparent Kd” value runs as follows: under setting [3], 0.0389 µM; under setting [4], 0.024 µM.
In the case of “GCCGAGUGAGGAUAUAGCCAGGUUCGAUAAGGUCGAAUCGGCUAGAAGGCACAUGAGGAUCACCCAUGUGGGUA”, the “apparent Kd” value is 0.225 µM under setting [1] and 0.449 µM under setting [2].
“GCGUAUUAGGUGUAGCUAGACAUUCAAGAAGGGUGAAGAACAUGAGGAUCACCCAUGUAGUUGUUACAGGAUAUUGAUUUACGC”: the “apparent Kd” value is, setting by setting: under setting [3], 0.785 µM; under setting [4], 0.26 µM.
In the same order, the values of “GAGCGGCGUACAGGAUAUCCUACAUGAGGAUCACCCAUGUCACAUUUACACGAGAACGUGUACGAGGAGAAGGGUGGGUUCGUG” are 0.287 µM and 0.588 µM.
“AACUCACAUGAGGAUCACCCAUGUGAGGAUAUAUUGUUAUGGAUGUUAUUUUGUAGUGGUAGAAGGCGCGUGAU”: the “apparent Kd” value was determined as 0.0153 µM under setting [1] and 0.0152 µM under setting [2].
With “GUUGAGCGUGCUACGCAAAAUAACGCAGAAGGCCAACAUGAGGAUCACCCAUGUAAACGAAAGAUGGAGGAUAUGCGGUUUGGC”, the “apparent Kd” value came to 0.0504 µM under setting [3] and 0.00681 µM under setting [4].
As to “ACAUGAUCAGGAUAUACAUGAGGAUCACCCAUGUAAAUAAAAAAAAAACUUUCUUUAUGUAGAAGGGAUCUUGU”, the “apparent Kd” value runs as follows: under setting [1], 0.021 µM; under setting [2], 0.0301 µM.
With “UUCACGUUAGUAGGAUAUCCGACAUGAGGAUCACCCAUGUCAACAUGGCUCUAGGGAAGUUGUUAGGAGAAGGGCUUUUAAAUA”, the “apparent Kd” value worked out at 0.0119 µM under setting [3] and 0.0103 µM under setting [4].
Consider “AAUAAACUCACAGGAUAUAGCAUCGACGUUGCGAACUUAGCGACGUCGAUGCUAGAAGGGUGAAAACAUGAGGAUCACCCAUGU”, for which the “apparent Kd” value under setting [3] is 0.0309 µM and the “apparent Kd” value under setting [4] came to 0.0134 µM.
As to “UAUUACAGAUAAGGAUAUCGACAUGAGGAUCACCCAUGUAUUUGGGAAUGUUUACUGAAUUCUUACGAGAAGGUAUACGUACUU”, the “apparent Kd” value reads like this: under setting [1], 0.154 µM; under setting [2], 0.118 µM.
In the case of “UGAACUUCAGAGAAGGUCGAAUCGCAACGGUUCGAAGGAUAUCUGGAAACAUGAGGAUCACCCAUGUAACCGGGUGGAUGUCCU”, the “apparent Kd” value under setting [1] was 0.0568 µM and the “apparent Kd” value under setting [2] is 0.246 µM.
“GGGUACGUUUCGUAGCAGUGUCAUCGAGAAGGCCCUGACAUGAGGAUCACCCAUGUUGUUACAUGGGAGGAUAUCGAUGAUUUU”: the “apparent Kd” value is 0.0191 µM under setting [3] and 0.00606 µM under setting [4].
Turning to “GGAAUAAAUGCAGGAUAUACGUGGAAAGCCUUCAACAUGAGGAUCACCCAUGUAGAAGGGCAUCUCCCGACCGAAUCGGAUCUC”, the “apparent Kd” value amounted to 0.00572 µM under setting [1] and 0.00625 µM under setting [2].
On the same counts, the results for “UAGAUGGGAGGAUAUGCAUAGAUACAGAUUCAUGUAGUGCUACAUGAGGAUCACCCAUGUAGAAGGCCCGUCUU” are 0.0212 µM and 0.225 µM.
In the same order, the values of “CGAUAAAGGUGAGGAUAUGAGAAUAGAAAGAAAUCAGAAGGCACACAUGAGGAUCACCCAUGUGAGUUCUUGAGAUUACAUGGU” are 0.0149 µM and 0.0151 µM.
In the same order, the values of “CUUACACAUGAGGAUCACCCAUGUGAGGAUAUGCGUACGUUGUCCGUAGGCGACGUGCGCAGAAGGCGCUUGGU” are 0.0616 µM and 0.062 µM.
Consider “GGAUAGGACAGAGGAUAUACGUGCUAGAGAUACUAGCAAAAUUUCCUCACAUGAGGAUCACCCAUGUAGAAGGCUGUCCUCUCG”, for which the “apparent Kd” value under setting [1] amounted to 0.018 µM and the “apparent Kd” value under setting [2] was determined as 0.409 µM.
